Laboratory results from ChEMBL document CHEMBL3425433, “Discovery of bicyclic pyrazoles as class III histone deacetylase SIRT1 and SIRT2 inhibitors” (Bioorg Med Chem Lett, 2015).
Calls of active or inactive are those of the source. The calls are words filed in the database; no cut-off is given here.

How the values were obtained:
Histone deacetylase 2 = Histone deacetylase 2 (Homo sapiens, UniProt Q92769); assay: Inhibition of HDAC2 (unknown origin)
Histone deacetylase 1 = Histone deacetylase 1 (Homo sapiens, UniProt Q13547); assay: Inhibition of HDAC1 (unknown origin)
[1] = biological target: T1, Histone deacetylase 7 (Homo sapiens) (UniProt Q8WUI4); assay: Inhibition of HDAC7 (unknown origin)
T1 sequence (whole entry): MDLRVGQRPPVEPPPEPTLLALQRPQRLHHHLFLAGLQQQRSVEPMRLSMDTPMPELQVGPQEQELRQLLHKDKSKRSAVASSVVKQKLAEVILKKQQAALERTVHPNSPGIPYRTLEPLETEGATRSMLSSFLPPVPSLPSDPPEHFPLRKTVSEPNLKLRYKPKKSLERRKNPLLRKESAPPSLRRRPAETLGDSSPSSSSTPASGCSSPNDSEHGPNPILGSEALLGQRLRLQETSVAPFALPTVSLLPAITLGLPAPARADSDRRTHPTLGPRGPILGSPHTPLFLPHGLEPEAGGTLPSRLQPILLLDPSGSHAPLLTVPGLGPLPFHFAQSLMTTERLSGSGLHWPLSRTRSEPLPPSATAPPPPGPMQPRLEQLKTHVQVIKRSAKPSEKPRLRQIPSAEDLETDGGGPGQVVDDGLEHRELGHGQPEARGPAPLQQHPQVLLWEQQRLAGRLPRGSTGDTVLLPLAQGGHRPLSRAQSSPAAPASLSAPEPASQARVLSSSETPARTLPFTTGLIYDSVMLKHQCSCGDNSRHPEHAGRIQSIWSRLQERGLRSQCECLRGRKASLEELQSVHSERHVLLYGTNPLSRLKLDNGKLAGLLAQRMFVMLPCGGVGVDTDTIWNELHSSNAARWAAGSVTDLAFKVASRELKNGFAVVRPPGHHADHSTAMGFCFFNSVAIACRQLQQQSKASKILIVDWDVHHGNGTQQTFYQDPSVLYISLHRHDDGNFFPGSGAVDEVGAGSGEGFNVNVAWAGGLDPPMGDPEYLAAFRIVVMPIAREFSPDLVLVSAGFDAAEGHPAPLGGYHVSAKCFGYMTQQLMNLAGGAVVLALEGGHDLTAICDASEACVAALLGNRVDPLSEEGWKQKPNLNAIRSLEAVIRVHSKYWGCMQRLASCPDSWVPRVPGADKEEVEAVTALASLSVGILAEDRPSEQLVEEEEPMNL

[2] = biological target: T2, Histone deacetylase 8 (Homo sapiens) (UniProt Q9BY41); assay: Inhibition of HDAC8 (unknown origin)
T2 sequence (whole entry): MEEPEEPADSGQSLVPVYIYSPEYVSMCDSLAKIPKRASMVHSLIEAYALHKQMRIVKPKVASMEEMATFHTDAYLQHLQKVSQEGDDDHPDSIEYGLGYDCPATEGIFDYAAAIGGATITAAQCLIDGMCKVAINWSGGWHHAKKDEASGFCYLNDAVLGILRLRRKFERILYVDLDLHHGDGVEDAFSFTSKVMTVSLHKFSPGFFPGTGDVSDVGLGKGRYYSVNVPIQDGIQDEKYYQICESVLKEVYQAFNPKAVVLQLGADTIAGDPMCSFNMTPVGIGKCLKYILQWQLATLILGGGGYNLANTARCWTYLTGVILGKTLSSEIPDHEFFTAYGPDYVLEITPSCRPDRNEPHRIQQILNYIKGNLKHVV

[3] = biological target: T3, NAD-dependent protein deacetylase sirtuin-2 (Homo sapiens) (UniProt Q8IXJ6); assay: Inhibition of His-tagged human recombinant SIRT2 expressed in Escherichia coli at 20 uM using Cbz-Lys(Ac)-AMC as substrate by fluorescence assay
T3 sequence (whole entry): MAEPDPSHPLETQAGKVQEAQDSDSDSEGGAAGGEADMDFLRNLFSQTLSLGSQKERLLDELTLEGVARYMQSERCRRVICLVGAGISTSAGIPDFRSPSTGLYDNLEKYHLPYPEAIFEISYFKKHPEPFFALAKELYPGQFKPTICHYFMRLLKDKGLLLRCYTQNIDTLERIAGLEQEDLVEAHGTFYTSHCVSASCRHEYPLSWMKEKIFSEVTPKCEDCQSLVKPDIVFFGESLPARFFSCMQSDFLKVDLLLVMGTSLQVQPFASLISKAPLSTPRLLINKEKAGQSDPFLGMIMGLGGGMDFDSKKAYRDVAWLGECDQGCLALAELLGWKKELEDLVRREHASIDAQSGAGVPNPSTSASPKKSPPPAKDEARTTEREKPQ
Summary of the method: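 Fluorescence deacetylase assay with in-house Cbz-Lys(Ac)-AMC substrate. Values are means of three experiments on racemic material. Single-point lines were tested at 20 µM, and less than 20% inhibition was scored as no inhibition.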

Histone deacetylase 2, sequence (Q92769 whole entry): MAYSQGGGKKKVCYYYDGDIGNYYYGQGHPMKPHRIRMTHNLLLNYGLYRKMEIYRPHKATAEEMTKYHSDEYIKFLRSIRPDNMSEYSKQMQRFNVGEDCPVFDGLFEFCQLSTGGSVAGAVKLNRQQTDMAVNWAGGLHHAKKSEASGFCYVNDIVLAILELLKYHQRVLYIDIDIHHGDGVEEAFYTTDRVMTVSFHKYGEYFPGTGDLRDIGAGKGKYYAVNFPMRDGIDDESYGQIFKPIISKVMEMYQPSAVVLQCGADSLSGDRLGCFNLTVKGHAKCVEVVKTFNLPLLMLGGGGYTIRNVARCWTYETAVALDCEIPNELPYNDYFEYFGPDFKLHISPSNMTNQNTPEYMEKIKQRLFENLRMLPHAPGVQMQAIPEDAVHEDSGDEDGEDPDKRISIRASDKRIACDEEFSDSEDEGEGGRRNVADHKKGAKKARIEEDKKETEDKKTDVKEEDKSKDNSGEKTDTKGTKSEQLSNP
Histone deacetylase 1, sequence (Q13547 whole entry): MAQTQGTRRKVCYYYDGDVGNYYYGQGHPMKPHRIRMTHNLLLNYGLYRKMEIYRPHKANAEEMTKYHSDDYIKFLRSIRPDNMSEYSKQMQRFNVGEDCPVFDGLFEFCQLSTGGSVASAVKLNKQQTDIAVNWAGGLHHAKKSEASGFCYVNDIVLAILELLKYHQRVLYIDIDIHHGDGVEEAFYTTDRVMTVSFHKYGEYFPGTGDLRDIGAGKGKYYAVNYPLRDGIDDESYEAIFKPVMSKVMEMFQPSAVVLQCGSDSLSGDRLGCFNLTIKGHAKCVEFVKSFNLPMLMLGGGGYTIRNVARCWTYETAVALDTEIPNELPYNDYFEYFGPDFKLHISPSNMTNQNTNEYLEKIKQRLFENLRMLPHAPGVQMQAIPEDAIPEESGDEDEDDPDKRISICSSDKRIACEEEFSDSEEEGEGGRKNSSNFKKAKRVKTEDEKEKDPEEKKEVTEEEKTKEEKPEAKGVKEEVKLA

## Cn1c(-c2n[nH]c3c2CC(C)(C)CC3C(N)=O)cc2ccccc21 (racemic)
Histone deacetylase 2
  inhibition: inactive
Histone deacetylase 1
  inhibition: inactive
[1]
  inhibition: inactive
[2]
  inhibition: inactive
[3]
  inhibition: < 20%

## NC(=O)C1CC2(Cc3c(-c4ccc(Cl)cc4)n[nH]c31)OCCO2 (racemic)
Histone deacetylase 2
  inhibition: inactive
Histone deacetylase 1
  inhibition: inactive
[1]
  inhibition: inactive
[2]
  inhibition: inactive
[3]
  inhibition: < 20%

## CNC(=O)C1CCCc2c(-c3ccc(Cl)cc3)n[nH]c21 (racemic)
Histone deacetylase 2
  inhibition: inactive
Histone deacetylase 1
  inhibition: inactive
[1]
  inhibition: inactive
[2]
  inhibition: inactive
[3]
  inhibition: < 20%

## CC1(C)Cc2c(-c3ccc(Br)cc3)n[nH]c2C(C(N)=O)C1 (racemic)
Histone deacetylase 2
  inhibition: inactive
Histone deacetylase 1
  inhibition: inactive
[1]
  inhibition: inactive
[2]
  inhibition: inactive
[3]
  inhibition: 42%

## CC1(C)Cc2c(-c3cc4ccccc4s3)n[nH]c2C(C(N)=O)C1 (racemic)
Histone deacetylase 2
  inhibition: inactive
Histone deacetylase 1
  inhibition: inactive
[1]
  inhibition: inactive
[2]
  inhibition: inactive
[3]
  inhibition: 67%

## NC(=O)C1CC(c2ccccc2)Cc2c(-c3ccc(Cl)cc3)n[nH]c21 (mixture of isomers)
Histone deacetylase 2
  inhibition: inactive
Histone deacetylase 1
  inhibition: inactive
[1]
  inhibition: inactive
[2]
  inhibition: inactive
[3]
  inhibition: 62%

## NC(=O)C1CCCc2c(-c3ccccc3Cl)n[nH]c21 (racemic)
Histone deacetylase 2
  inhibition: inactive
Histone deacetylase 1
  inhibition: inactive
[1]
  inhibition: inactive
[2]
  inhibition: inactive
[3]
  inhibition: 11%

## NC(=O)C1CCCc2c(-c3ccc(F)cc3)n[nH]c21 (racemic)
Histone deacetylase 2
  inhibition: inactive
Histone deacetylase 1
  inhibition: inactive
[1]
  inhibition: inactive
[2]
  inhibition: inactive
[3]
  inhibition: < 20%

## NC(=O)C1CCCc2c(-c3ccc(C(F)(F)F)cc3)n[nH]c21 (racemic)
Histone deacetylase 2
  inhibition: inactive
Histone deacetylase 1
  inhibition: inactive
[1]
  inhibition: inactive
[2]
  inhibition: inactive
[3]
  inhibition: < 20%

## CCOC(=O)C1CCCc2c(-c3ccc(Cl)c(F)c3)n[nH]c21 (racemic)
Histone deacetylase 2
  inhibition: inactive
Histone deacetylase 1
  inhibition: inactive
[1]
  inhibition: inactive
[2]
  inhibition: inactive
[3]
  inhibition: < 20%

## NC(=O)C1Cc2ccccc2Cc2c(-c3ccc(Cl)cc3)n[nH]c21 (racemic)
Histone deacetylase 2
  inhibition: inactive
Histone deacetylase 1
  inhibition: inactive
[1]
  inhibition: inactive
[2]
  inhibition: inactive
[3]
  inhibition: 50%

## NC(=O)C1CCCc2c(-c3cccs3)n[nH]c21 (racemic)
Histone deacetylase 2
  inhibition: inactive
Histone deacetylase 1
  inhibition: inactive
[1]
  inhibition: inactive
[2]
  inhibition: inactive
[3]
  inhibition: < 20%

## NC(=O)C1CCCc2c(-c3ccccc3)n[nH]c21 (racemic)
Histone deacetylase 2
  inhibition: inactive
Histone deacetylase 1
  inhibition: inactive
[1]
  inhibition: inactive
[2]
  inhibition: inactive
[3]
  inhibition: < 20%

## NC(=O)C1CCCc2c(-c3csc4ccccc34)n[nH]c21 (racemic)
Histone deacetylase 2
  inhibition: inactive
Histone deacetylase 1
  inhibition: inactive
[1]
  inhibition: inactive
[2]
  inhibition: inactive
[3]
  inhibition: 44%

## NC(=O)C1CCCCCc2c(-c3ccc(Cl)cc3)n[nH]c21 (racemic)
Histone deacetylase 2
  inhibition: inactive
Histone deacetylase 1
  inhibition: inactive
[1]
  inhibition: inactive
[2]
  inhibition: inactive
[3]
  inhibition: 22%

## Cn1c(-c2n[nH]c3c2CCCC3C(N)=O)cc2cc(Cl)ccc21 (racemic)
Histone deacetylase 2
  inhibition: inactive
Histone deacetylase 1
  inhibition: inactive
[1]
  inhibition: inactive
[2]
  inhibition: inactive
[3]
  inhibition: 51%

## Cn1cc(-c2n[nH]c3c2CCCC3C(N)=O)c2ccccc21 (racemic)
Histone deacetylase 2
  inhibition: inactive
Histone deacetylase 1
  inhibition: inactive
[1]
  inhibition: inactive
[2]
  inhibition: inactive
[3]
  inhibition: < 20%

## NC(=O)C1CCCc2c(-c3cc4cc(Br)ccc4s3)n[nH]c21 (racemic)
Histone deacetylase 2
  inhibition: inactive
Histone deacetylase 1
  inhibition: inactive
[1]
  inhibition: inactive
[2]
  inhibition: inactive
[3]
  inhibition: 33%

## COc1ccc(-c2n[nH]c3c2CCCC3C(N)=O)cc1 (racemic)
Histone deacetylase 2
  inhibition: inactive
Histone deacetylase 1
  inhibition: inactive
[1]
  inhibition: inactive
[2]
  inhibition: inactive
[3]
  inhibition: < 20%

## NC(=O)C1CCCc2c(-c3ccc(Cl)cc3Cl)n[nH]c21 (racemic)
Histone deacetylase 2
  inhibition: inactive
Histone deacetylase 1
  inhibition: inactive
[1]
  inhibition: inactive
[2]
  inhibition: inactive
[3]
  inhibition: < 20%

## CC1(C)Cc2c(-c3ccc(Cl)c(Cl)c3)n[nH]c2C(C(N)=O)C1 (racemic)
Histone deacetylase 2
  inhibition: inactive
Histone deacetylase 1
  inhibition: inactive
[1]
  inhibition: inactive
[2]
  inhibition: inactive
[3]
  inhibition: 28%

## CC1(C)CCC(C(N)=O)c2[nH]nc(-c3ccc(Cl)cc3)c21 (racemic)
Histone deacetylase 2
  inhibition: inactive
Histone deacetylase 1
  inhibition: inactive
[1]
  inhibition: inactive
[2]
  inhibition: inactive
[3]
  inhibition: < 20%

## NC(=O)C1CCCc2c(-c3cc4ccccc4[nH]3)n[nH]c21 (racemic)
Histone deacetylase 2
  inhibition: inactive
Histone deacetylase 1
  inhibition: inactive
[1]
  inhibition: inactive
[2]
  inhibition: inactive
[3]
  inhibition: 43%

## NC(=O)C1CCCc2c(-c3cccc(Cl)c3)n[nH]c21 (racemic)
Histone deacetylase 2
  inhibition: inactive
Histone deacetylase 1
  inhibition: inactive
[1]
  inhibition: inactive
[2]
  inhibition: inactive
[3]
  inhibition: < 20%
